We go through one compound from ChEMBL document CHEMBL5154683, “A 5-FU Precursor Designed to Evade Anabolic and Catabolic Drug Pathways and Activated by Pd Chemistry In Vitro and In Vivo” (J Med Chem, 2022).

Data set [1] is described as follows: Plasma protein binding in human at 5 uM. Type of data set: ADME, cell-free. The conditions noted are these: read-out: PPB (converted). In short, it runs like this: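 Binding of compound at 5 μM measured in rat and human plasma, with compound recovery determined; n = 3.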
Data set [2] is described as follows: Metabolic stability in rat hepatocytes assessed as intrinsic clearance at 1 uM measured per 10^6 cells by LC-MS/MS analysis. Type of data set: ADME, cell-based, Hepatocyte. The following applies: read-out: CLH. The procedure, abridged:
(§1)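 Suspended hepatocytes (0.5 × 10⁶ cells/mL) in Williams E medium with 2 mM L-glutamine and 25 mM HEPES at 37 °C, compound added with 0.25% v/v DMSO after preincubation; aliquots quenched into methanol with internal standard at time points, centrifuged, supernatant analyzed by LC-MS/MS; two control compounds included.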

Data set [3] can be described thus: Cmax in male Wistar Han rat at 10 mg/kg, po administered as single dose measured upto 24 hrs. Type of data set: ADME, organism-based. Details: time < 24 hrs, dose 10 mg/kg, route po. The conditions noted are these: in vivo. The procedure, abridged:
(§2)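 Male jugular-vein-cannulated Wistar Han rats, 263–319 g, single dose. IV: 1 mg/kg as 2 mL/kg of 0.5 mg/mL in 5% DMSO/95% HPCD (20% w/v), not fasted. PO: 10 mg/kg as 5 mL/kg of 2 mg/mL suspension in 5% DMSO/95% tween 80/HPCD vehicle, fasted overnight. Serial cannula blood sampling 0.083/0.25–24 h (n = 3/route); parent quantified by QToF against calibration curve.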

Data set [4] in a line: Half life in male Wistar Han rat at 1 mg/kg, iv administered as single dose measured upto 24 hrs. Type of data set: ADME, organism-based. The conditions noted are these: in vivo. The procedure, abridged:
as §2

Data set [5] can be described thus: Apparent permeability across basolateral to apical side in human Caco-2 cells assessed as drug recovery at 10 uM measured after 120 mins by LC-MS/MS analysis. The conditions noted are these: read-out: Drug recovery. Type of data set: ADME, cell-based. The procedure, abridged:
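Caco-2 cells (P40-60) seeded at 1 × 10⁵ cells/cm² on Transwells, used on day 20; rinsed and equilibrated 40 min in HBSS pH 7.4. Compound at 10 μM in HBSS, 1% v/v DMSO, added apically (A–B) or basolaterally (B–A); 120 min at 37 °C, 5% CO₂. Lucifer yellow monitored monolayer integrity; LC-MS/MS with eight-point calibration; recovery from C₀ and both compartments.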
(In general: Caco-2 monolayers are a common model of the intestinal barrier.)

Data set [6] is described as follows: Toxicity in BALB/c nude mouse xenografted with human HCT-116 cells assessed as change in body weight at 75 to 150 mg/kg, po administered via oral gavage measured daily for 7 days. Type of data set: organism-based. The following applies: in vivo, 168 h, dose 75-150 mg/kg, time 7 day. In short, it runs like this: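 Female BALB/c nude mice, 6–7 weeks, inoculated s.c. with 5 × 10⁵ HCT116 cells in 1:1 Matrigel/PBS; at 200–300 mm³ randomized; Pd resins (2 mg in 50 μL) injected intratumorally (groups 1–3), then oral gavage daily for 7 days with 150 or 75 mg/kg or vehicle; untreated group. Body weight daily, clinical signs twice daily.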

The nature of data set [7]: Drug metabolism in PBS buffer assessed as dealkylation of parent compound causing metabolite formation at 100 uM in presence of palladium resin. Type of data set: ADME. The procedure, abridged: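 Prodrug (100 μM in PBS, pH 7.4) shaken at 1200 rpm, 37 °C with 1 mg/mL Pd resins (30 μm). Sampled at 10, 20, 40 min, 1, 3, 6, 24 and 48 h; analyzed by reverse-phase UPLC (C18, 60 °C, UV 254 nm), products identified by retention time against authentic standards.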

The nature of data set [8]: AUC (0 to t) in male Wistar Han rat at 1000 mg/kg, po administered as single dose measured upto 24 hrs. Type of data set: ADME, organism-based. Details: dose 1000 mg/kg, time < 24 hrs, route po. The following applies: in vivo. The procedure, abridged: (§3)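 Single oral dose 1000 mg/kg in male and female rats, dosing volume 10 mL/kg (n = 6); animals observed 14 days with clinical checks, functional/neurobehavioral tests and body weight, necropsy on d15; exposure parameters from the toxicokinetic arm of this study.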

The subject of a further data set is HCT-116. Nature of the data set: Antiproliferative activity against human HCT-116 cells assessed as reduction in cell viability at 100 uM incubated for 5 days in presence of Pd-resins at 0.8 mg/ml by PrestoBlue dye based assay relative to control. Type of data set: functional. The following applies: time 5 day. In short, it runs like this:
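HCT116 seeded at 750 cells/well and grown 48 h. Medium then replaced with fresh medium with or without Pd resins (20–160 μg per well; 0.2–1.4 mg/mL). Compound added as 5 μL of a 2 mM stock in 2% DMSO/medium, incubated 5 d. PrestoBlue fluorescence read; values normalised to untreated cells within each resin dilution.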

The test system of another data set is BXPC-3. Briefly: Antiproliferative activity against human BxPC-3 cells assessed as increase in cytotoxicity at 1 uM incubated for 5 days in presence of Pd-resin by PrestoBlue dye based assay. The conditions noted are these: time 5.0 day. Type of data set: functional, cell-based. In short, it runs like this: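 BxPC-3 (RPMI, 10% FBS, 2 mM glutamine) at 2500 cells/well, 48 h attachment, then fresh medium with 1 μM drug/prodrug ± 1 mg/mL Pd resins, 0.1% v/v DMSO, 5 d at 37 °C. Viability by PrestoBlue (10% v/v, 1 h, ex 540/em 590 nm), normalized to DMSO-treated cells; n = 3.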

The nature of data set [9]: Drug metabolism in BALB/c mouse bearing HCT-116 tumor assessed as release of 5-FU in plasma at 75 to 150 mg/kg, po administered for 7 days. The conditions noted are these: in vivo, 168 h, dose 75-150 mg/kg, time 7 day. Type of data set: ADME, organism-based. In short, it runs like this:
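Same HCT116-bearing BALB/c nude mice with intratumoral Pd resins and 7-day oral dosing at 75 or 150 mg/kg; blood collected by microsampling on day 7, 2 h after administration, plasma frozen at –20 °C for analysis.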

A short description of data set [10]: Cmax in female Wistar Han rat at 1000 mg/kg, po administered as single dose measured upto 24 hrs. Type of data set: ADME, organism-based. The following applies: in vivo. Details: time < 24 hrs, dose 1000 mg/kg, route po. The procedure, abridged: as §3
Data set [11] is described as follows: Mean residence time in male Wistar Han rat at 10 mg/kg, po administered as single dose measured upto 24 hrs. Type of data set: ADME, organism-based. The conditions noted are these: in vivo. In short, it runs like this: as §2
The nature of data set [12]: Toxicity in female Wistar Han rat assessed as change in body weight at 1000 mg/kg, po administered as single dose measured over 14 days. Type of data set: organism-based. The following applies: in vivo, 336 h, time > 14 day. The procedure, abridged:
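Single oral dose of 1000 mg/kg at 10 mL/kg to male and female rats (n = 6), then 14 d observation. Morbidity and mortality checked twice daily. Clinical signs recorded predose, twice on dosing day, then daily. FOB on d1, d7 or d14. Body weight on d1, 2, 5, 8, 11 and 14. Gross necropsy on d15.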

A short description of data set [13]: Prodrug conversion in rat liver S9 fraction assessed as DH5FU metabolite formation at 1.6 mM incubated for 1 hr in presence of NADPH by 19F-NMR based analysis. Type of data set: ADME, subcellular. The following applies: s9, 1 h, 1600 µM. In short, it runs like this:
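Compound added as 150 mM stock in DMSO-d₆, preincubated 5 min at 37 °C with enzyme mixture, then NADPH added (1 mM) and incubated 1 h at 37 °C, 600 rpm; controls without NADPH and without enzymes. Stopped with EtOAc, dried under N₂, redissolved in DMSO-d₆, DH5FU detected by ¹⁹F NMR vs authentic sample.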

Data set [14] is described as follows: Metabolic stability in rat hepatocytes assessed as half life at 1 uM by LC-MS/MS analysis. Type of data set: ADME, cell-based, Hepatocyte. In short, it runs like this: as §1
Data set [15] is described as follows: AUC (0 to t) in male Wistar Han rat at 10 mg/kg, po administered as single dose measured upto 24 hrs. Type of data set: ADME, organism-based. More on the design: time < 24 hrs, dose 10 mg/kg, route po. The following applies: in vivo. In short, it runs like this: as §2
Data set [16] is described as follows: Metabolic stability in human hepatocytes assessed as half life at 1 uM by LC-MS/MS analysis. Type of data set: ADME, cell-based, Hepatocyte. The procedure, abridged: as §1

Activity calls are given as the source filed them. The calls are words filed in the database; no cut-off is given here.

As usually defined, the Cmax is the highest concentration seen after dosing. In general, half-life refers to the time in which the quantity being followed falls by half. As a reminder, the AUC(0-t) is exposure summed from dosing to a finite time, without extrapolation to infinity. High values mean high exposure, low ones low exposure. For orientation: MRT means the average time that molecules of a dose stay in the body. Take `C#CCOc1ncc(F)c(OCC#C)n1`: the fraction unbound at 5 µM in data set [1] is 0.142. In addition, in data set [2], the hepatocyte CLint at 1 µM amounted to 15.3 µL/min/1e6 cells. Further, the Cmax in data set [3] worked out at 3.61 µg/mL; in data set [10], 83.6 µg/mL. Further, the half-life in data set [4] was 0.497 h. In data set [5], the recovery at 2 h, 10 µM turned out to be 73.9%. In addition, the values for the Activity entry (in data set [6]; with HCT-116; in [12]) were “Non-Toxic”, 7% and “Non-Toxic”, respectively. The results for the Drug metabolism entry in data set [7], in [9] and in [13] were “Metabolite_Detected”, “Metabolite_Detected” and “Metabolite_Notdetected”, respectively. In addition, the AUC(0-t) at 24 h in data set [8] is 1590 µg·h/mL; in [15], 6.08 µg·h/mL. In addition, the result with BXPC-3 was Active. In [11], this compound showed an MRT of 1.86 h. Moreover, the results for the half-life at 1 µM in data set [14] and in [16] were 1.52 h and 5.37 h, respectively.
